Experimental data as given in ChEMBL document CHEMBL1122688, “Antimycotic azoles. 7. Synthesis and antifungal properties of a series of novel triazol-3-ones” (1984).

Columns and labels:
Aspergillus fumigatus = test: In vitro antifungal activity against Aspergillus fumigatus; assay type: functional
Method in brief: (§1)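 Fungal growth-inhibition screen (Godefroi method) against dermatophytes, yeasts, moulds and other fungi. The value is the lowest concentration (µg/mL) giving total inhibition of growth, tested up to 100 µg/mL.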

Candida albicans = test: In vitro antifungal activity against Candida albicans; assay type: functional; method in brief: as §1
Candida tropicalis = test: In vitro antifungal activity against Candida tropicalis; assay type: functional; method in brief: as §1
Cryptococcus neoformans = test: In vitro antifungal activity against Cryptococcus neoformans; assay type: functional; method in brief: as §1
Microsporum canis = test: In vitro antifungal activity against Microsporum canis; assay type: functional; method in brief: as §1
[1] = In vitro antifungal activity against Mucor sp; assay type: functional; method in brief: as §1
Phialophora verrucosa = test: In vitro antifungal activity against Phialophora verrucosa; assay type: functional; method in brief: as §1
Saprolegnia = test: In vitro antifungal activity against Saprolegnia sp; assay type: functional; method in brief: as §1
Sporothrix schenckii = test: In vitro antifungal activity against Sporothrix schenck ii; assay type: functional; method in brief: as §1
Trichophyton benhamiae = test: In vitro antifungal activity against Trichophyton mentagrophytes; assay type: functional, Arthroderma benhamiae; method in brief: as §1
Trichophyton rubrum = test: In vitro antifungal activity against Trichophyton rubrum; assay type: functional; method in brief: as §1
[2] = In vivo activity against microsporosis guinea pig, measured as the ratio of animals cured/animals infected (C/I) at dose 2.5 mg/kg; C/I = 0/2; assay type: functional
[3] = In vivo activity against microsporosis guinea pig, measured as the ratio of animals cured/animals infected (C/I) at dose 10 mg/kg; C/I = 0/2; assay type: functional
[4] = In vivo activity against vaginal candidoses in rats, measured as the ratio of animals cured/animals infected (C/I) at dose 2.5 mg/kg; C/I = 1/2; assay type: functional
[5] = In vivo activity against vaginal candidoses in rats, measured as the ratio of animals cured/animals infected (C/I) at dose 2.5 mg/kg; C/I = 0/2; assay type: functional
[6] = In vivo activity against microsporosis guinea pig, measured as the ratio of animals cured/animals infected (C/I) at dose 10 mg/kg; C/I = 2/2; assay type: functional
[7] = In vivo activity against microsporosis guinea pig, measured as the ratio of animals cured/animals infected (C/I) at dose 10 mg/kg; C/I = 1/2; assay type: functional
[8] = In vivo activity against vaginal candidoses in rats, measured as the ratio of animals cured/animals infected (C/I) at dose 2.5 mg/kg; C/I = 4/6; assay type: functional
[9] = In vivo activity against vaginal candidoses in rats, measured as the ratio of animals cured/animals infected (C/I) at dose 1.25 mg/kg; C/I = 0/2; assay type: functional

| SMILES | Inhibition (Aspergillus fumigatus) [µg/mL] | Inhibition (Candida albicans) [µg/mL] | Inhibition (Candida tropicalis) [µg/mL] | Inhibition (Cryptococcus neoformans) [µg/mL] | Inhibition (Microsporum canis) [µg/mL] | Inhibition [1] [µg/mL] | Inhibition (Phialophora verrucosa) [µg/mL] | Inhibition (Saprolegnia) [µg/mL] | Inhibition (Sporothrix schenckii) [µg/mL] | Inhibition (Trichophyton benhamiae) [µg/mL] | Inhibition (Trichophyton rubrum) [µg/mL] | C/I ratio [2] | C/I ratio [3] | C/I ratio [4] | C/I ratio [5] | C/I ratio [6] | C/I ratio [7] | C/I ratio [8] | C/I ratio [9] |
| --- | --- | --- | --- | --- | --- | --- | --- | --- | --- | --- | --- | --- | --- | --- | --- | --- | --- | --- | --- |
| CCc1nnc(O)n1-c1ccc(N2CCN(c3ccc(OC[C@@H]4COC(Cn5ccnc5)(c5ccc(Cl)cc5Cl)O4)cc3)CC2)cc1 (some centres undefined) | >100 | 100 | 100 | >100 | >100 | >100 | >100 | >100 | >100 | >100 | >100 | 0 | – | – | – | – | – | – | – |
| CC(C)Cn1ncn(-c2ccc(N3CCN(c4ccc(OC[C@@H]5COC(Cn6ccnc6)(c6ccc(Cl)cc6Cl)O5)cc4)CC3)cc2)c1=O (some centres undefined) | >100 | 100 | >100 | >100 | >100 | > 100 | >100 | >100 | >100 | 100 | >100 | – | 0 | 1 | – | – | – | – | – |
| Cc1nnc(O)n1-c1ccc(N2CCN(c3ccc(OC[C@@H]4COC(Cn5cncn5)(c5ccc(Cl)cc5Cl)O4)cc3)CC2)cc1 (some centres undefined) | >100 | >100 | 1 | 100 | >100 | >100 | 100 | >100 | >100 | 10 | 100 | – | 0 | – | – | – | – | – | – |
| CCCn1nc(C)n(-c2ccc(N3CCN(c4ccc(OC[C@@H]5COC(Cn6ccnc6)(c6ccc(Cl)cc6Cl)O5)cc4)CC3)cc2)c1=O (some centres undefined) | >100 | 100 | 100 | >100 | >100 | >100 | >100 | >100 | >100 | >100 | >100 | – | – | – | 0 | – | – | – | – |
| Cc1nn(C(C)C)c(=O)n1-c1ccc(N2CCN(c3ccc(OC[C@@H]4COC(Cn5cncn5)(c5ccc(Cl)cc5Cl)O4)cc3)CC2)cc1 (some centres undefined) | >100 | >100 | 10 | >100 | >100 | >100 | >100 | >100 | >100 | 100 | >100 | – | 0 | 1 | – | – | – | – | – |
| O=c1n(-c2ccc(N3CCN(c4ccc(OC[C@@H]5COC(Cn6cncn6)(c6ccc(Cl)cc6Cl)O5)cc4)CC3)cc2)cnn1C1CCCC1 (some centres undefined) | >100 | >100 | >100 | >100 | >100 | >100 | >100 | >100 | >100 | 100 | >100 | 0 | – | 1 | – | 2 | – | – | – |
| CCn1nc(C)n(-c2ccc(N3CCN(c4ccc(OC[C@@H]5COC(Cn6ccnc6)(c6ccc(Cl)cc6Cl)O5)cc4)CC3)cc2)c1=O (some centres undefined) | >100 | >100 | 100 | >100 | >100 | >100 | >100 | >100 | >100 | 100 | >100 | 0 | – | – | 0 | – | – | – | – |
| Oc1nncn1-c1ccc(N2CCN(c3ccc(OC[C@@H]4COC(Cn5cncn5)(c5ccc(Cl)cc5Cl)O4)cc3)CC2)cc1 (some centres undefined) | >100 | >100 | >100 | >100 | >100 | >100 | >100 | >100 | >100 | >100 | >100 | – | 0 | – | – | – | – | – | – |
| CCC(C)n1ncn(-c2ccc(N3CCN(c4ccc(OC[C@@H]5COC(Cn6ccnc6)(c6ccc(Cl)cc6Cl)O5)cc4)CC3)cc2)c1=O (some centres undefined) | 100 | >100 | 1 | 10 | >100 | >100 | 100 | >100 | >100 | 1 | 1 | – | – | – | – | – | 1 | – | – |
| Cc1nnc(O)n1-c1ccc(N2CCN(c3ccc(OC[C@@H]4COC(Cn5ccnc5)(c5ccc(Cl)cc5Cl)O4)cc3)CC2)cc1 (some centres undefined) | >100 | 100 | 10 | 100 | >100 | >100 | >100 | >100 | >100 | 10 | 10 | – | 0 | – | – | – | – | – | – |
| Oc1nncn1-c1ccc(N2CCN(c3ccc(OC[C@@H]4COC(Cn5ccnc5)(c5ccc(Cl)cc5Cl)O4)cc3)CC2)cc1 (some centres undefined) | >100 | >100 | 100 | >100 | >100 | >100 | >100 | >100 | >100 | 100 | >100 | – | – | – | 0 | – | – | – | – |
| CCn1ncn(-c2ccc(N3CCN(c4ccc(OC[C@@H]5COC(Cn6ccnc6)(c6ccc(Cl)cc6Cl)O5)cc4)CC3)cc2)c1=O (some centres undefined) | >100 | 100 | 100 | >100 | >100 | >100 | >100 | >100 | >100 | 100 | 10 | – | – | – | 0 | – | – | – | – |
| CC(C)CCn1ncn(-c2ccc(N3CCN(c4ccc(OC[C@@H]5COC(Cn6cncn6)(c6ccc(Cl)cc6Cl)O5)cc4)CC3)cc2)c1=O (some centres undefined) | >100 | 100 | >100 | >100 | >100 | >100 | >100 | >100 | >100 | 100 | >100 | – | – | – | 0 | – | 1 | – | – |
| O=c1n(-c2ccc(N3CCN(c4ccc(OC[C@@H]5COC(Cn6cncn6)(c6ccc(Cl)cc6Cl)O5)cc4)CC3)cc2)cnn1CC1CC1 (some centres undefined) | >100 | 100 | >100 | >100 | >100 | >100 | 100 | >100 | >100 | 10 | 10 | 0 | – | 1 | – | 1 | – | – | – |
| CCCCn1ncn(-c2ccc(N3CCN(c4ccc(OC[C@@H]5COC(Cn6ccnc6)(c6ccc(Cl)cc6Cl)O5)cc4)CC3)cc2)c1=O (some centres undefined) | >100 | 100 | 100 | >100 | >100 | >100 | >100 | >100 | >100 | 100 | 10 | – | – | – | – | – | – | 4 | 0 |
